For series [1], the system named is HepG2. The series can be described thus: Antiproliferative activity against human HepG2 cells assessed as reduction in cell viability at 0.1 to 250 uM by CellTiter-Glo assay. Format: functional, cell-based. Summed up:
(§1)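 CellTiter-Glo luminescent viability readout. Cells kept at 37 °C under 5% CO2. HMEC primary cells grown in basal medium with growth kit; leukemia lines and murine BCR-ABL (WT, Bax/Bak DKO) cultured per earlier description. Positive controls: staurosporine 25 μM, gambogic acid 10 μM, a toxic quinoline. At least two biological replicates in technical triplicate; luminescence normalized to untreated controls; EC50 computed.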

Series [2] concerns U2OS. Put plainly: Antiproliferative activity against human U2OS cells assessed as reduction in cell viability at 0.1 to 250 uM by CellTiter-Glo assay. The class given is functional, cell-based. Summed up: as §1
Series [3] relates to KOPN-8. The series can be described thus: Antiproliferative activity against human KOPN8 cells assessed as reduction in cell viability at 0.1 to 250 uM by CellTiter-Glo assay. The class given is functional, cell-based. The procedure, abridged: as §1
For series [4], the system named is MCF7. Put plainly: Upregulation of Trx expression in human MCF7 at 1 uM after 24 hrs by Western blot analysis. Format: functional, cell-based. Summed up: (§2)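 Western blot of KOPN-8 or MCF-7 lysates, 30 μg protein per lane on 4–12% Bis-Tris SDS-PAGE and transferred to nitrocellulose. Blots were probed with an oxidative stress defense antibody cocktail (catalase, SOD1, Trx, smooth muscle actin) and tubulin, and detected with IR-dye secondaries on a LI-COR Odyssey.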

In series [5] the test system is SUM149PT. Put plainly: Antiproliferative activity against human SUM149 cells assessed as reduction in cell viability at 0.1 to 250 uM after 48 hrs by propidium iodide staining based fluorescence assay. The class given is functional. Summed up: (§3)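 MDA-MB-231 and SUM149 seeded at 6 × 10^4 to 2 × 10^5 cells/well, cultured 24 h, then exposed for 48 h. Cells fixed in cold methanol, stained with 0.4% propidium iodide, fluorescence imaged. Viability expressed as percent surviving cells relative to vehicle wells.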

In series [6] the test system is MCF7. Put plainly: Upregulation of Trx level in human MCF7 at 1 uM after 3 to 6 hrs by Western blot analysis. Format: functional, cell-based. Summed up:
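MCF-7 cells were exposed to compound for 3 or 6 h. Lysates were made in Tris-HCl pH 7.5 RIPA-type buffer with protease/phosphatase inhibitors and quantified by BCA. 30 μg protein per lane was run on 4–12% Bis-Tris SDS-PAGE in MES and transferred to nitrocellulose. Blots were probed for thioredoxin with tubulin as reference, detected with IR-dye secondaries (1:15 000) and scanned on an infrared imager.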

Series [7] has as its system KOPN-8. Put plainly: Induction of cell death in human KOPN8 cells at 4 to 10 uM after 24 hrs. Format: functional, cell-based.
The subject of series [8] is KOPN-8. The series can be described thus: Upregulation of Trx expression in human KOPN8 at 1 uM after 24 hrs by Western blot analysis. The class given is functional, cell-based. Summed up:
as §2

In series [9] the test system is UoC-B1. The series can be described thus: Antiproliferative activity against human UOCB1 cells assessed as reduction in cell viability at 0.1 to 250 uM by CellTiter-Glo assay. Format: functional, cell-based. The procedure, abridged: as §1
Series [10] deals with SUP-B15. The series can be described thus: Antiproliferative activity against human SUP-B15 cells assessed as reduction in cell viability at 0.1 to 250 uM by CellTiter-Glo assay. Format: functional, cell-based. Summed up: as §1
The test system of series [11] is B-ALL. Put plainly: Antiproliferative activity against mouse B-ALL cells expressing wild type BCR-ABL assessed as reduction in cell viability at 1 to 10 uM by CellTiter-Glo assay. Format: functional, cell-based. Summed up: as §1
The test system of series [12] is KOPN-8. Put plainly: Antiproliferative activity against human KOPN8 cells assessed as reduction in cell viability at 1 to 10 uM by CellTiter-Glo assay. The class given is functional, cell-based. The procedure, abridged: as §1
Series [13] relates to B-ALL. Put plainly: Cytotoxicity against BCR-ABL p185-positive mouse B-ALL cells overexpressing human BCL-2 assessed as inhibition of cell viability after 24 hrs by AnnexinV-FITC/propidium iodide staining based flow cytometric analysis. The class given is functional.
The subject of series [14] is B-ALL. The series can be described thus: Cytotoxicity against BCR-ABL p185-positive mouse B-ALL cells overexpressing human MCL-1 assessed as inhibition of cell viability after 24 hrs by AnnexinV-FITC/propidium iodide staining based flow cytometric analysis. Format: functional.
In series [15] the test system is B-ALL. The series can be described thus: Cytotoxicity against BCR-ABL p185-positive human B-ALL cells harboring MCL-1 triple knock out mutant assessed as inhibition of cell viability after 24 hrs by AnnexinV-FITC/propidium iodide staining based flow cytometric analysis. Format: functional.
Series [16] concerns MDA-MB-231. The series can be described thus: Antiproliferative activity against human MDA-MB-231 cells assessed as reduction in cell viability at >10 uM after 48 hrs by propidium iodide staining based fluorescence assay. Format: functional. The procedure, abridged: as §3
In series [17] the test system is KOPN-8. Put plainly: Induction of mitochondrial membrane potential loss in human KOPN8 cells at 30 uM after 24 to 48 hrs by TMRM staining based flow cytometric analysis. Format: functional, cell-based. Summed up: (§4)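 TMRM flow cytometry. KOPN-8 (4 × 10^4 or 5 × 10^5 per well) or MCF-7 (2 × 10^4 or 2 × 10^5 per well) were seeded 24 h, then treated 24–48 h. FCCP 10 μM was added 10 min before staining as positive control. Cells were stained with TMRM 100 nM for 0.5 h, then PBS-washed, resuspended in PBS with 1% FBS and analysed by flow cytometry; DAPI flagged compromised cells.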

Series [18] has as its system KOPN-8. The series can be described thus: Induction of apoptosis in human KOPN8 cells at 10 uM by Annexin V-FITC and propidium iodide staining based flow cytometry. Format: functional, cell-based. Conditions: TDE = time-dependent effect. The procedure, abridged:
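KOPN-8 cells were plated at 1.00 × 10^6 per plate and held 12 h at 37 °C, then treated 24 h; positive control 2 μM staurosporine, vehicle DMSO. Cells were stained with Annexin V-FITC and PI and analysed by flow cytometry (FACSCalibur). Profiles are representative of three independent biological replicates.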

Series [19] is described as follows: Stability in DMSO assessed as micheal adduct formation by measuring intact compound incubated for 16 hrs in presence of glutathione by NMR analysis. The class given is physicochemical.
Series [20] can be described thus: Half life in human plasma. The class given is ADME, cell-free.
Series [21] relates to KOPN-8. The series can be described thus: Induction of mitochondrial membrane potential loss in human KOPN8 cells at 1 to 3 uM after 24 to 48 hrs by TMRM staining based flow cytometric analysis. The class given is functional, cell-based. Summed up: as §4
Series [22] deals with HMEC. The series can be described thus: Induction of ROS generation in human HMEC cells at 30 uM incubated for 1 hr by CellROX green reagent based fluorescence assay. The class given is cell-based. Summed up:
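CellROX green ROS assay: cells exposed 1 h at 37 °C (30 μM) with DMSO 0.5% (v/v) negative control, menadione 10 μM positive control, ± NAC (100 μM per figure legend). CellROX green added at 5 μM final, 30 min more; washed, fixed in 4% paraformaldehyde 15 min, fluorescence read at 485 ex/535 em. Mean and SD of at least three experiments; two-way ANOVA.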

For series [23], the system named is SUM149PT. The series can be described thus: Antiproliferative activity against human SUM149 cells assessed as reduction in cell viability at >10 uM after 48 hrs by propidium iodide staining based fluorescence assay. The class given is functional. Summed up:
as §3

Series [24] has as its system U2OS. The series can be described thus: Induction of apoptosis in human U2OS cells assessed as increase in caspase 3/7 activity incubated for 24 hrs by caspase 3/7 reagent based ApoTox-Glo triplex assay. The class given is functional, cell-based. The procedure, abridged:
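ApoTox-Glo Triplex assay in KOPN-8 or U2OS cells. Cells were incubated 12 h at 37 °C, then treated 24 h across 100–0.15 μM. Viability (GF-AFC, 400Ex/505Em) and cytotoxicity (bis-AAF-R110, 485Ex/520Em) were read after 30 min at 37 °C. Caspase-Glo 3/7 luminescence was then read after 0.5 h at room temperature. Values are mean ± SEM of three independent experiments.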

Active and inactive are the calls of the source. The rule behind the calls is not given here.

In the case of `CC1=C2CC(C)(C)/C=C/C(=O)/C(C)=C\C3=C[C@H](C)C[C@]3(O2)C1=O` [JATROPHONE], the inhibition result in series [1], in [2], in series [3], in series [5], in series [9] and in series [10] was “Active” each time. Moreover, the outcome in series [4] and in [8] was inactive. Also, the outcome in [6] and in series [7] was Active.
For the compound `CC(=O)O[C@H]1/C2=C/[C@@H](C)C(=O)C[C@H]3[C@@H](/C=C(\C)C(=O)[C@H]2C[C@H]1C)C3(C)C`, the inhibition entry in series [11], in [12], in series [16] and in series [23] was “Active” in each case. The IC50 worked out at 7.52 µM in series [13], 3.31 µM in series [14] and 19.6 µM in series [15]. Besides, the outcome in series [17] and in series [21] was Active. Further, the Activity entry was “Tde” in series [18], “Toxic” in [22] and “Dose-dependent effect” in series [24]. For the same compound, in series [19], the Stability entry is given as “Stable”. Besides, the half-life in series [20] is 19.5 h.

The values are drawn from ChEMBL document CHEMBL4334444, “Studies of Jatrogossone A as a Reactive Oxygen Species Inducer in Cancer Cellular Models” (J Nat Prod, 2019).
